# Measured values: paper PMC2878397 (Journal of natural products, 2010)
# Read-outs that look alike come from different tables or passages of the source.
# Experiments:
# [1] = test system: HT-29 human colon cancer cells; assay: Cytotoxicity assay against HT-29 cells; format: cell-based; conditions: for cytotoxicity ED50: HT-29 cells, three days incubation, SRB; for IC50: Homo sapiens, HT-29, 72 h, read-out: cytotoxicity ED50
# Summary of the method: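 Trypsinized HT-29 cells seeded in 96-well plates with test compound in DMSO; DMSO-only wells as negative control, paclitaxel as positive control. Incubated 3 days at 37 °C, 5% CO2. Cells fixed, held 30 min at room temperature, water-washed, air-dried overnight, then stained with sulforhodamine B. Dye released in tris-base buffer, absorbance read at 515 nm. Cytotoxicity calculated against negative control, reported as ED50 (μM).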
# NF-κB p50 = molecular target: T1, NF-κB p50 (Homo sapiens, UniProt P19838); assay: Enzyme-based ELISA NF-κB p50 assay; format: biochemical
# T1 sequence (P19838 1-433 limits assumed): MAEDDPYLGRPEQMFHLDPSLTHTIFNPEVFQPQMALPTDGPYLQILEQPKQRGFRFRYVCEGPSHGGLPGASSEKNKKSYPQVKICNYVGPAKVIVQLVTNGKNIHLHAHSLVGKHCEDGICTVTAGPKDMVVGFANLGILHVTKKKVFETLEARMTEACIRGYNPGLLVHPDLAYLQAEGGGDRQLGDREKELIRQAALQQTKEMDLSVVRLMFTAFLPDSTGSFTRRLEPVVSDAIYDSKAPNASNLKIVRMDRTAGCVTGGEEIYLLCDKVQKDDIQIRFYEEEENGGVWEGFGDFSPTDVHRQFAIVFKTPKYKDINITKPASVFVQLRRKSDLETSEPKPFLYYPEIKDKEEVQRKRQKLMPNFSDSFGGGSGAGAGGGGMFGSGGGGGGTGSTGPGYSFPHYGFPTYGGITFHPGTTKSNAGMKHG
# NF-κB p65 = NF-κB p65 (Homo sapiens, UniProt Q04206); assay: Enzyme-based ELISA NF-κB p65 assay; format: biochemical
# 9KB = 9KB in vitro test system; cited from earlier work
# 9PS = 9PS in vitro test system; cited from earlier work
# P388 leukemia cells = conditions: cited from earlier work
# NF-κB p65, sequence (Q04206 whole entry, one chain of several): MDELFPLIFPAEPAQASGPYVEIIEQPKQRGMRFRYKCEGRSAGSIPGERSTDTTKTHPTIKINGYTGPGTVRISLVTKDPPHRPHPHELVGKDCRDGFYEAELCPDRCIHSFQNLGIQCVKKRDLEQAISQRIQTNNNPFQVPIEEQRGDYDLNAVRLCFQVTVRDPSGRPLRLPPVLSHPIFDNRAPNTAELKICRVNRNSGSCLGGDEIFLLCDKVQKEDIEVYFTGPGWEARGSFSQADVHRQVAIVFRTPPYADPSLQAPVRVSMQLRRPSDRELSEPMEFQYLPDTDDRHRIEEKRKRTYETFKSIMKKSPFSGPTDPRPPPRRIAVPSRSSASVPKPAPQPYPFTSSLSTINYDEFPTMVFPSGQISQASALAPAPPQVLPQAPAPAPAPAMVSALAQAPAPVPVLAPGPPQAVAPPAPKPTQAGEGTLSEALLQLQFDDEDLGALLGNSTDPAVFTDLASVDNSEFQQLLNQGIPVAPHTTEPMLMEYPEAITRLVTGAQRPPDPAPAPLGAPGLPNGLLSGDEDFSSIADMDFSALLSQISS
IC50 (NF-κB p50),IC50 (NF-κB p65),Molecule,cytotoxicity ED50 [1],other results
> 10 µM,> 10 µM,"CC1(C)C=Cc2cc3c(cc2O1)Oc1cc(O)ccc1C(O)=C3 [Compound 5, 2,2-dimethyl-2H-benzo{6,7-oxepino[3,2-g]}chromene-7,10-diol]",–,IC50 [1]: 10.7 µM
3.7 µM,2.3 µM,"C=C(C)[C@H]1Cc2c(oc3c4c(cc(O)c3c2=O)OC(C)(C)C=C4)-c2c(O)cc(O)c(O)c21 [Compound 7, artobiloxanthone]",>10 µM,–
> 10 µM,> 10 µM,"CC1(C)C=Cc2c(cc(O)c3c(=O)c4c(oc23)-c2c(O)cc(O)c3c2C(C4)C(C)(C)O3)O1 (stereo not shown) [Compound 8, cycloartobiloxanthone]",–,–

# Further lines, the molecule ahead of its results:
Molecule,IC50 (NF-κB p50),IC50 (NF-κB p65),cytotoxicity ED50 [1],other results
"3-hydroxy-4,3′,5′-trimethoxy-trans-stilbene [Compound 9]",–,–,8.7 µM,"IC50 (NF-κB p50; read-out: NF-κB p50 inhibition IC50, HeLa nuclear extract, ELISA): > 10 µM; IC50 (NF-κB p65; read-out: NF-κB p65 inhibition IC50, HeLa nuclear extract, ELISA): > 10 µM; cytotoxicity ED50 (9KB): 0.01 µg/mL; cytotoxicity ED50 (9PS): 0.1 µg/mL"
"C=C(C)[C@H]1Cc2c(oc3c(CC=C(C)C)c(O)c(CC=C(C)C)c(O)c3c2=O)-c2c(O)cc(O)c(O)c21 [Compound 1, (5R)-5,6-dihydro-1,3,4,8,10-pentahydroxy-5-isopropenyl-9,11-bis(3-methyl-2-butenyl)-7H-benzo[c]xanthen-7-one]",2 µM,> 10 µM,–,–
"C=C(C)c1cc2c(=O)c3c(O)c(CC=C(C)C)c(O)cc3oc2c2c1C(=O)C(O)=C(CC=C(C)C)C2=O [Compound 3, 4,8,10-trihydroxy-5-isopropenyl-2,9-bis(3-methyl-2-butenyl)-7-benzo[c]xanthen-2,4,7-trione]",–,–,>10 µM,–
"CC(C)=CCc1c(O)c(CC=C(C)C)c2oc3c(c(=O)c2c1O)C(C=C(C)C)Oc1cc(O)c(O)cc1-3 (stereo not shown) [Compound 4, 2,3,8,10-tetrahydroxy-6-(2-methylpropenyl)-9,11-bis(3-methyl-2-butenyl)-6H[1]benzopyrano[4,3-b]benzopyran-7-one]",> 10 µM,> 10 µM,–,–
"C=C(C)[C@H]1Cc2c(oc3cc(O)c(CC=C(C)C)c(O)c3c2=O)C2=C1C(=O)C(O)=C(CC=C(C)C)C2=O [Compound 6, artonin O]",> 10 µM,> 10 µM,–,–
CC(C)=CCc1c(-c2cc(O)c(O)cc2O)oc2c3c(cc(O)c2c1=O)OC(C)(C)C=C3 [artonin E],–,–,–,cytotoxicity ED50 (P388 leukemia cells): 0.06 µg/mL
COc1cc(O)c2c(=O)c3cc4c5c(c(O)cc(O)c5c3oc2c1)OC4(C)C [artonin K],–,–,–,IC50 [1]: > 10 µM
